# Screens (PubChem)
# CaV13 ICDI inh – Primary screen for inhibitors of IQ motif and Ca2+-dependent inactivation inhibitor domain binding in CACNA1D, Förster resonance energy transfer in living cells, … | HEK cells, CFP/YFP FRET ICDI-IQ, plate reader, 10 min; percent FRET-ratio fall versus neutral wells | inhibition, % at 12.3 µM | 0.098% of 340,000 active;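 active = mean replicate inhibition of at least 30% and at least 1% of replicates passing that level; inconclusive = only one of the two criteria is met; inactive = neither criterion is met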;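 note: 0% = median of the neutral control wells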
# CASP6 VEID inh – inhibitors of human caspase-6; P55212; purified caspase-6, Z-VEID-R110 cleavage fluorescence; inhibition, % at 12.5 µM; 0.53% of 350,000 active;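 active = mean inhibition across replicates at least about 35%, with every replicate also reaching that limit, limit read from the data; inconclusive = only one of the two criteria met; inactive = neither criterion met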;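 note: 0% = median of neutral control wells and 100% = no fluorescence left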
# Target sequence (P55212 24-179 limits assumed): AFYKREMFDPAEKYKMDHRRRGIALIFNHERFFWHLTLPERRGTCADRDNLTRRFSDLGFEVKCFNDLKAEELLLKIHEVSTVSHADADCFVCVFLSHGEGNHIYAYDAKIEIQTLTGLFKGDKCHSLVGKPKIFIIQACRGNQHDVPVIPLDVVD
# Target sequence (P55212 194-293 limits assumed): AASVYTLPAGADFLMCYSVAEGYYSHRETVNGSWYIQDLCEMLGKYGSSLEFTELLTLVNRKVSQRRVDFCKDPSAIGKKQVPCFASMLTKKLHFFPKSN
# XiGFP reactiv – X-chromosome reactivation activator | XiGFP mouse fibroblasts, % GFP-positive cells imaging, 3 d; cells co-treated with 5-aza-dC sensitizer; scaled so ellipticine positive control = 100% | activation, % at 7.58 µM | 0.055% of 360,000 active | AID 743238;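 active = mean normalized replicate activation at least 10% and every replicate at or above 10%; inconclusive = only one of the two criteria met; inactive = mean below 10% and not all replicates reach 10%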;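 note: 0% = median of on-plate neutral control wells and 100% = ellipticine 6 µM median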
#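 Material: SV40-immortalized XiGFP fibroblast cells, line 68-5-11 | Buffer or medium: DMEM containing 5-aza-dC | Dosing: One concentration, pinned | Times: 3 d treatment, 15 min room-temperature fixation | Controls: Ellipticine 6 µM positive control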
# FN deposit inh – fibronectin deposition inhibition; AH1F fibroblasts, Alexa488-fibronectin deposition fluorescence, overnight; inhibition, % at 12.6 µM; 0.086% of 350,000 active; AID 743247;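 active = mean inhibition across replicates of 30% or more, regardless of how many single replicates reach that level; inconclusive = mean under 30% yet at least half of replicates reach 30%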;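 note: positive control wells lacked labelled fibronectin entirely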
#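 test system = AH1F fibroblasts assembling fluorescent fibronectin matrix | quantity = 10000 AH1F cells per well | buffer or medium = DMEM plus 2% serum, read in PBS | doses = single dose, pinned | incubation = 1 h cell attachment, overnight exposure to compound and label | detection = fluorescence at 485 nm excitation, 525 nm emission | read-out basis = inhibition from reduced deposited-fibronectin fluorescence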
# DENV2 CPE rescue – protects cells from dengue virus 2 cytopathic effect. DENV2-infected cells, cytopathic effect rescue, plate reader. CPE inhibition, % at 9.99 µM. 1.7% of 350,000 active; in the data active = CPE inhibition above about 20%, passing the limit was not always enough; inconclusive = no clear call, values can overlap the other calls; tested in BHK-21 cells;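 note: 0% = median of neutral control wells and 100% = median of positive control wells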
# Starred values were filed as active, the others as inactive; u = inconclusive; x = no result given; ! = not confirmed by another sample. Sampled rows, rich in hits. Any-hit rate of the full collection: about 2%.
SMILES,CaV13 ICDI inh,CASP6 VEID inh,XiGFP reactiv,FN deposit inh,DENV2 CPE rescue
CC(=O)N(C)C[C@@H]1Oc2cc(C#Cc3ccncc3)ccc2S(=O)(=O)N([C@H](C)CO)C[C@@H]1C,x,2,0,-24,12
O=C(Nc1ccc2c(c1)[C@H]1C[C@@H](CC(=O)N3CCCCC3)O[C@H](CO)[C@H]1O2)NC1CCCC1,x,-1,0,-4,56*
COc1ccc(CNC(=O)CCNC(=O)c2ccco2)cc1OC,-7,-3,0,-11,39*
Cn1c(N)c(N=Cc2ccccc2)c(=O)n(C)c1=O,-11,-2,0,-14,14
COc1ccc(NC(=O)Nc2ccc3c(c2)CC(=O)N([C@H](C)CO)C[C@@H](C)[C@H](CN(C)S(=O)(=O)c2ccc(OC)cc2)O3)cc1,x,-1,0,x,-8
C[C@@H]1CCCCO[C@@H](CN(C)Cc2ccncc2)[C@@H](C)CN([C@@H](C)CO)C(=O)c2cc(NS(C)(=O)=O)ccc2O1,x,x,0,x,x
CC(=O)Nc1ccc2c(c1)C(=O)N(C)C[C@H](C)[C@@H](CN(C)S(C)(=O)=O)O2,x,x,0,3,x
C#CCOc1ccc(CNC[C@H]2O[C@@H](n3ccc(N)nc3=O)[C@H](O)[C@@H]2O)cc1,-2,39*,0,3,18
c1ccc(C[C@H]2CN=C(Nc3ccccc3)N2CCCC2CCCCC2)cc1,-6,-2,0,3,1
COc1ccc(/C=C2\SC(=O)N(CCCC(=O)Nc3ccc(C(=O)O)cc3)C2=O)cc1,-10,3,0,-3,97*
COc1ccc(NC(=O)N(C)C[C@H]2Oc3ccc(NS(=O)(=O)c4ccccc4)cc3C(=O)N([C@H](C)CO)C[C@@H]2C)cc1,-6,0,0,5,29*
[O-]/[N+](=C/c1ccccc1)c1ccccc1,45*,0,0,-2,19
COc1ccc(C2C3C=CCC(c4cccc(-c5ccc(C)cc5)c4)C3C(=O)N2Cc2ccccc2)cc1Cl (stereo not drawn),-5,1,0,-10,-8
Cc1cc(Cl)ccc1NC(=O)CN1C(=O)NC2(CCCC2)C1=O,-4,-1,0,-2,-3
C[C@H]1CN([C@@H](C)CO)C(=O)c2cc(C#CCc3ccccc3)cnc2O[C@@H]1CN(C)C(=O)C1CCC1,x,-2,-1,x,11
N=C(N)SCc1ncccc1O,-7,43*,0,-2,-1
CCCN=C1N(CC)C[C@@H]2[C@@H]3C(=O)N(C)C(=O)[C@@H]3[C@](CC)(C(=O)OC)N12,-3,1,0,4,28*
O=C(COC(=O)Cc1ccc(Cl)cc1)NCc1ccco1,-6,42*,0,x,-1
Cc1cc[n+](-c2[nH]c(=O)sc2/C=N/NC([S-])=Nc2ccccc2)cc1,-28,41*,0,6,-2
Cc1ccc(Sc2ncccc2C(=O)NCc2cc([N+](=O)[O-])ccc2O)cc1C,x,2,0,x,58*
COc1ccc2c3c(n(C)c2c1)[C@@H](CO)N(C(=O)C1CCCC1)CC31CCN(C(=O)Nc2cccc(F)c2)CC1,x,1,0,-4,-7
c1ccc(-c2cn3nc(-c4ccccc4)c(-c4ccccc4)nc3n2)cc1,5,x,x,-4,x
COc1ccc2c3c([nH]c2c1)[C@H](CO)N(C(=O)C1CCOCC1)CC31CN(C)C1,x,x,0,x,x
OC[C@H]1[C@H](c2ccc(-c3ccc(F)cc3)cc2)[C@@H]2CN(Cc3cccnc3)CCCCN12,x,60*,1,x,4
CC(C)c1ccc(S(=O)(=O)N2CCN(C(=O)n3ccnc3)CC2)cc1,-6,-2,0,5,31*
SMILES,CaV13 ICDI inh,CASP6 VEID inh,XiGFP reactiv,FN deposit inh,DENV2 CPE rescue
C[C@H](CO)N1C[C@H](C)[C@@H](CN(C)S(=O)(=O)c2ccc(F)cc2)Oc2ccc(NC(=O)CCCCCC(=O)Nc3ccccc3N)cc2C1=O,x,-1,-1,-7,26*
CCCNC(=O)N1C[C@@H]2[C@H](c3ccccc31)[C@H](CO)N2C(=O)c1ccncc1,x,2,0,x,25*
COc1ccc2c3c(n(C)c2c1)[C@@H](CO)N(C(=O)Nc1ccc(F)cc1)CC31CCN(C(=O)c2ccccc2F)CC1,x,0,0,x,40*
Cc1cc2oc(=O)cc(Cn3ccnc3)c2cc1Cl,-5,-2,0,1,26*
Nc1cc([N+](=O)[O-])ccc1N1C(=O)CCCC1=O,-4,40*,0,12,-1
Cc1noc(C)c1S(=O)(=O)Nc1ccc2c(c1)CC(=O)N([C@@H](C)CO)C[C@H](C)[C@H](CN(C)C(=O)NC1CCCCC1)O2,x,-1,0,x,4
Cc1c(Cl)cnc(NC(=O)COC(=O)/C=C/c2ccco2)c1Cl,-7,25,0,0,-2
C[C@@H]1CCCCO[C@@H](CN(C)C(=O)Cc2ccccc2)[C@H](C)CN([C@H](C)CO)C(=O)c2cc(NS(=O)(=O)c3ccc(Cl)cc3)ccc2O1,x,-1,0,2,85*
C[C@H](CO)N1C[C@H](C)[C@@H](CN(C)S(=O)(=O)c2cccs2)Oc2ccc(NS(=O)(=O)c3ccc(F)cc3)cc2CC1=O,x,1,-1,x,x
CO[C@@H]1CN(C)C(=O)c2ccc(NS(=O)(=O)c3cccc(C)c3)cc2OC[C@@H](C)NC[C@@H]1C,x,x,0,-9,x
CCCC1CC(CCc2ccccc2)OS(=O)(=O)N1 (stereo not drawn),-4,0,0,1,40*
CO[C@H]1CN(C)C(=O)c2cc(NS(=O)(=O)c3cccc(C)c3)ccc2OC[C@@H](C)NC[C@H]1C,x,-1,0,5,12
CCc1nc2ccc(C(=O)N3CCCC(C(N)=O)C3)cn2c1N(C=O)CC (stereo not drawn),-7,-2,1,2,27*
Cc1ccccc1OCCC(=O)N(Cc1ccccc1)c1c(N)n(Cc2ccccc2)c(=O)[nH]c1=O,x,0,1,x,-3
C=C(C)C(=O)Oc1ccc(N=Nc2ccc(C)cc2)ccc1=O,-2,80*,0,-6,0
CN(C)c1ccc(CNc2nc3ccccc3n2C)cc1,-4,-4,0,2,-5
Cc1onc(-c2ccc3c(c2)OCO3)c1-c1ccc2[nH]ccc2c1,-10,0,0,1,-1
C[C@@H]1CCCCO[C@H](CN(C)S(C)(=O)=O)[C@@H](C)CN([C@@H](C)CO)C(=O)c2cc(NS(=O)(=O)c3ccc(F)cc3)ccc2O1,x,-1,0,x,10
